The text below walks through data of publication PMC8105262 (Molecular imaging and biology, 2020).

Read-outs that look alike come from different tables or passages of the source. Where only a bound is given, the exact number is not on record here.

Data set [1] concerns the target SV2A. The conditions noted are these: rat brain homogenate; cited from earlier work.
In data set [2] the target is T1, SV2A (Mus musculus, UniProt Q9JIS5). As to the kind of experiment: Dynamic small animal PET imaging of mouse brain with [^18F]SynVesT-1. It counts as in vivo. Put shortly:
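Female WT (C57BL/6J) and APP/PS1 mice, 88 ± 4 weeks, n = 3 each, under 1.5–2.5% isoflurane on a heating pad. Radiotracer given as an i.v. lateral tail-vein bolus (10.28 ± 3.74 MBq in 0.1 mL). Baseline emission data acquired 0–90 min p.i. on small-animal PET/CT. OSEM3D/MAP reconstruction with decay, attenuation, scatter, normalization and randoms corrections. Images co-registered to mouse brain atlas space for regional time-activity curves.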

The target in data set [3] is T1, SV2A. It counts as binding.
Data set [4] concerns the target T1, SV2A. It counts as binding. In outline: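 Mouse brain homogenate in 50 mM Tris-HCl with 2 mM MgCl2, pH 7.4, at 0.01 mg protein per well. Unlabelled ligand added from standard solutions of 0.1–50,000 nM, plus radioligand (~0.074 MBq, 2.3 nM). Shaken at 37 °C for 30 min, filters washed twice with buffer, then gamma counted. Binding expressed as pmol/mg protein. Nonspecific binding defined with 0.05 mM unlabelled ligand. Specific binding plotted against log total (hot + cold) ligand concentration.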
This is another data set of the same source.

Data set [5] addresses SV2A. The settings on record: [^3H]UCB-J competitive binding, rat whole brain; cited from earlier work.
Data set [6] relates to SV2A binding in the hippocampus. The settings on record: APP/PS1 mice vs WT, [^11C]UCB-J PET; cited from earlier work.
Where [7] appears, read: rodent brain, from time-activity curves.

T1 sequence (Q9JIS5 whole entry): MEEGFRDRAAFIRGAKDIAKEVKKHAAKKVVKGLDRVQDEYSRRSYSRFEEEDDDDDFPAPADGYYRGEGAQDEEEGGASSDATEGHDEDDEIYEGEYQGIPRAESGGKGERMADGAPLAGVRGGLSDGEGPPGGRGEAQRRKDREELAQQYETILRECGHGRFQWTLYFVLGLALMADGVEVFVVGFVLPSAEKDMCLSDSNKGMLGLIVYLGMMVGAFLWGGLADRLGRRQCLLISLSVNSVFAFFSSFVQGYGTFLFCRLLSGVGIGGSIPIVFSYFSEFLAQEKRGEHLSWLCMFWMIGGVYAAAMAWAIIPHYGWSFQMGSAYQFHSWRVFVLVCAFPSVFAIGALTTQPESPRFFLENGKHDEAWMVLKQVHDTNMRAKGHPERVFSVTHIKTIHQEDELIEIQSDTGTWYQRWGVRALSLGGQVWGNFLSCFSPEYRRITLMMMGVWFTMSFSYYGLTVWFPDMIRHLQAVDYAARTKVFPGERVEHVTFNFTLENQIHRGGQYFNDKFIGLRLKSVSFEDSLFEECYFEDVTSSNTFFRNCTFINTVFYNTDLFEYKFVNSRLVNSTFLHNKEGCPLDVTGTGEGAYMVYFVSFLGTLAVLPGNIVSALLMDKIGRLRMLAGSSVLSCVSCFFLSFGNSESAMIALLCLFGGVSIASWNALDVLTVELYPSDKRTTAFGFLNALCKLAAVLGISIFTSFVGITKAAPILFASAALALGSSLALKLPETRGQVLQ

`Cc1cnccc1CN1C[C@@H](c2cc(F)c(F)c(F)c2)CC1=O` [UCB-J]: on SV2A [1], the Kd was 2.6 ± 0.25 nM.
On to `Cc1cnccc1CN1C[C@@H](c2cc(F)cc([18F])c2)CC1=O` [[^18F]SynVesT-1, (R)-4-(3-Fluoro-5-(fluoro-^18F)phenyl)-1-((3-methylpyridin-4-yl)methyl)pyrrolidin-2-one], for which the “Time of peak of brain time-activity curves” value on SV2A [2] (WT and APP/PS1 mice, i.v. bolus, 0–90 min scan) is listed as no more than 20 min p.i. Further, the BBB penetration entry at SV2A [2] (setting [7]) is listed as “efficient BBB penetration”. Further, the “Binding kinetics in brain” value on SV2A [2] (setting [7]) is reported as “reversible binding kinetics”. Besides, the Bmax is given as 1.8 ± 0.1 pmol/mg of brain tissue at SV2A [3] (WT mouse brain sections); 18 ± 1 pmol/mg protein at SV2A [3] (WT mouse brain sections, assuming 10% of brain tissue is protein); 4.54 pmol/mg protein at SV2A [4] (mouse brain homogenate). Further, the “Radioligand concentration at which total binding appeared to saturate” value on SV2A [3] (mouse brain sections) was “above 25 nM”. For the same molecule, the “Bmax (range over homologous competitive and autoradiographic saturation assays)” value on SV2A [4] (rodent brain tissue) is listed as 4.5–18 pmol/mg protein.
Take `Cc1cnccc1CN1C[C@@H](c2cc(F)cc(F)c2)CC1=O` [SynVesT-1]: the Ki on SV2A [5] is 2.2 nM.
Take `Cc1cnccc1CN1C[C@@H](c2cc(F)cc(F)c2)CC1=O` [[^18F]SynVesT-1, (R)-4-(3-Fluoro-5-(fluoro-^18F)phenyl)-1-((3-methylpyridin-4-yl)methyl)pyrrolidin-2-one]: the Kd at SV2A [3] (WT mouse brain sections, nonspecific binding with 1 mM levetiracetam) is 9.8 ± 1.7 nM; at SV2A [4] (mouse brain homogenate, 37 °C, 30 min, Kd=Ki=IC50−[radioligand]), 19.6 ± 1.38 nM.
Turning to `CN1CCN(CCOc2cc(OC3CCOCC3)c3c(Nc4c(Cl)ccc5c4OCO5)ncnc3c2)CC1` [saracatinib], the “Effect of treatment on decreased hippocampal SV2A binding” value in data set [6] is given as “restored to the same level as the WT mice”.

A word on the Kd: it is the equilibrium constant for the complex coming apart. The term Ki denotes a dissociation constant, usually derived from enzyme kinetics or from competition with a known ligand.
